Reference: ChEMBL document CHEMBL4387788, “Brominated Azaphilones from the Sponge-Associated Fungus Penicillium canescens Strain 4.14.6a” (J Nat Prod, 2019)

Legend:
L5178Y = assay: Cytotoxicity against mouse L5178Y cells assessed as reduction in cell viability incubated for 72 hrs by MTT assay; assay type: functional, cell-based
Summary of the method: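 MTT assay on L5178Y mouse lymphoma cells. Kahalalide F was the positive control; 0.1% ethylene glycol monomethyl ether in DMSO was the negative control.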

A2780 = assay: Cytotoxicity against human A2780 cells assessed as reduction in cell viability incubated for 72 hrs by MTT assay; assay type: functional, cell-based; conditions: A2780, 72 h
Summary of the method: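 A2780 human ovarian cancer cells were seeded at 9500 cells/well and, after 24 h, exposed to 3.6-fold serial dilutions of compound for 72 h. MTT (5 mg/mL in PBS) was added, and the formazan was dissolved in DMSO. Absorbance was read at 544 and 690 nm. Cisplatin was the positive control and 0.9% sodium chloride the negative control.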

Compound | IC50 (L5178Y) | IC50 (A2780)
CC1(C)C=Cc2cc3c(cc2O1)c(C[C@@H]1NC(=O)C2=CCCN2C1=O)c1n3C=CC1(C)C | > 10 µM | > 10 µM
COC(=O)[C@@]12C(O)=C(C)C(=O)[C@]1(C)C(C)=C[C@H]1[C@]34CC[C@H](OC(C)=O)C(C)(C)[C@H]3[C@H](C[C@@]12C)OC4=O | > 10 µM | > 10 µM
COC1=CC(=O)C[C@@H](C)[C@]12Oc1c(Cl)c(OC)cc(OC)c1C2=O [GRISEOFULVIN] | > 10 µM | > 10 µM
COc1cc(C[C@]23COC(/C=C/C=C/C=C/C(=O)O)=CC2=C(Br)C(=O)[C@](C)(OC(=O)C[C@H](O)C[C@@H](C)O)C3=O)c(C(C)=O)c(O)c1O | 13.9 µM | 37 µM
COC(=O)Cc1cc(O)cc(O)c1C(C)=O | > 10 µM | > 10 µM
COc1cc(C[C@]23COC(/C=C/C=C/C=C/C(=O)O)=CC2=C(Br)C(=O)[C@@](C)(OC(=O)C[C@H](O)C[C@@H](C)O)C3=O)c(C(C)=O)c(O)c1O | 8.9 µM | 2.7 µM
COC(=O)c1c(O)cc(OC)c(Cl)c1Oc1c(C)cc(OC)cc1OC | > 10 µM | > 10 µM
Cc1cc(O)cc2oc3cc(O)cc(O)c3c(=O)c12 [NORLICHEXANTHONE] | > 10 µM | > 10 µM
COc1cc(O)c(C(=O)c2c(C)cc(O)cc2OC)c(O)c1Cl | > 10 µM | > 10 µM
COC(=O)c1c(O)cc(OC)c(Cl)c1Oc1c(C)cc(O)cc1OC | > 10 µM | > 10 µM
COc1cc(O)c(C(=O)c2c(C)cc(O)cc2OC)c(O)c1 | > 10 µM | > 10 µM
C=C(C)C1(O)OC(=O)C=C1OC (stereo not drawn) [PENICILLIC ACID] | 8.9 µM | > 10 µM
COC(=O)Cc1cc(OC)cc(O)c1C(C)=O | > 10 µM | > 10 µM
COc1cc(O)cc(C)c1C(=O)c1c(O)c(Cl)c(OC)c(Cl)c1O | > 10 µM | > 10 µM
COC1=CC(=O)C[C@@H](C)[C@]12Oc1cc(OC)cc(OC)c1C2=O | > 10 µM | > 10 µM
COc1cc(O)c2c(=O)c3c(C)cc(O)cc3oc2c1 | > 10 µM | > 10 µM
C/C=C1\NC(=O)[C@H](Cc2ccccc2)NC(=O)[C@@H](C(C)C)NC(=O)[C@@H]([C@@H](C)CC)NC(=O)[C@H](NC(=O)[C@H](NC(=O)[C@H](CCCN)NC(=O)[C@H]2CCCN2C(=O)[C@H](NC(=O)[C@@H](NC(=O)[C@@H](NC(=O)[C@H](NC(=O)CCCC(C)C)C(C)C)[C@@H](C)O)C(C)C)C(C)C)[C@@H](C)CC)[C@@H](C)OC(=O)[C@H](C(C)C)NC1=O | 4.3 µM | –
